Experimental data reported in ChEMBL document CHEMBL5712918, “Targeting methyltransferase PRMT5 retards the carcinogenesis and metastasis of HNSCC via epigenetically inhibiting Twist1 transcription” (Neoplasia, 2020).
Active and inactive are the calls of the source. No cut-off for these calls is given here.

Key:
HSC-6 [1] = experiment: Antitumor activity against human HSC-6 cells xenografted in BALB/c nude mouse model of orthotopic tumor assessed as as reduction in distant metastasis in kidney at 30 mg/kg by H and E analysis; assay type: functional, organism-based
[2] = molecular target: Protein arginine N-methyltransferase 5 (Homo sapiens) (UniProt O14744); experiment: Inhibition of PRMT5 in human HSC-6 cells assessed as reduction in H3R8me2 protein expression at 10 uM incubated for 4 days by western blot analysis; assay type: cell-based; settings: time 4.0 day
[3] = molecular target: Protein arginine N-methyltransferase 5 (Homo sapiens) (UniProt O14744); experiment: Inhibition of PRMT5 in human HSC-6 cells assessed as reduction in WDR5 occupancy in Twist1 promoter region at 10 uM incubated for 4 days by Chip-qPCR analysis; assay type: cell-based; settings: time 4.0 day
Outline: (§1)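 ChIP-qPCR at the Twist1 promoter after 4 days at 10 μM in HSC6 or SCC25 cells. Antibody ratios: H3R2me2s 1:100, H4R3me2s 1:100, WDR5 1:50, Set1 1:50; ChIP assay kit protocol. Mean ± SD of three independent experiments, Student's t test.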

[4] = test system: Squamous carcinoma cell line; experiment: Antitumor activity against human squamous carcinoma cells in BALB/c nude PDX xenograft mouse assessed as reduction in Ki67-positive cells at 30 mg/kg by IHC analysis; assay type: functional, organism-based
Outline: (§2)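 PDX: tongue squamous carcinoma tissue minced into 1∼2 mm3 pieces and passaged in BALB/c nude mice. P2 tissue implanted subcutaneously into 4-week-old mice, randomised at 50 mm3 tumour size to control or 30 mg/kg (n = 6 each). Volume change followed, and Ki-67 IHC quantified. Mean ± SD, Student's t test.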

[5] = molecular target: Protein arginine N-methyltransferase 5 (Homo sapiens) (UniProt O14744); experiment: Inhibition of PRMT5 in human SCC-25 cells over expressing Twist1 assessed as decrease in E-cadherin protein level at 10 uM incubated for 4 days by immunoblot analysis; assay type: cell-based; settings: time 4.0 day
Outline: (§3)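 SCC25 cells stably overexpressing Flag-tagged Twist1 were treated with or without 10 μM inhibitor for 4 days, then immunoblotted for Twist1, N-cadherin and E-cadherin.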

[6] = Toxicity in BALB/c nude mouse xenografted with human tongue squamous carcinoma cells assessed as effect on liver morphology at 30 mg/kg; assay type: organism-based; settings: in vivo
[7] = molecular target: Protein arginine N-methyltransferase 5 (Homo sapiens) (UniProt O14744); experiment: Inhibition of PRMT5 in human HSC-6 cells assessed as reduction in set1 occupancy in Twist1 promoter region at 10 uM incubated for 4 days by Chip-qPCR analysis; assay type: cell-based; settings: time 4.0 day; outline: as §1
HSC-6 [8] = experiment: Antitumor activity against human HSC-6 cells xenografted in BALB/c nude mouse model of orthotopic tumor assessed as reduction in tumor volume in tongue at 30 mg/kg by H and E staining based assay; assay type: functional, organism-based
Outline: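 Orthotopic tongue xenograft: 5 × 10^5 HSC6 cells submucosally in 4-week-old BALB/c nude mice, control or 30 mg/kg (n = 12 each). Tumour volume quantified on HE-stained longitudinal tongue sections. Student's t test.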

HSC-6 [9] = experiment: Antitumor activity against human HSC-6 cells xenografted in BALB/c nude mouse model of orthotopic tumor assessed as reduction in lymphnode metastasis at 30 mg/kg by immunohistochemistry analysis; assay type: functional, organism-based
Outline: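 Orthotopic model: 5 × 10^5 HSC6 cells injected submucosally into the tongue of 4-week-old BALB/c nude mice, vehicle or 30 mg/kg (n = 12 each). Cervical lymph node metastasis detected by IHC with pan-cytokeratin antibody 1:400. Metastasis rates compared by Fisher's exact test.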

[10] = molecular target: Protein arginine N-methyltransferase 5 (Homo sapiens) (UniProt O14744); experiment: Inhibition of PRMT5 in human SCC-25 cells assessed as reduction in H3R2me2 enrichment in Twist1 promoter region at 10 uM incubated for 4 days by Chip-qPCR analysis; assay type: cell-based; settings: time 4.0 day; outline: as §1
[11] = test system: Squamous carcinoma cell line; experiment: Antitumor activity against human squamous carcinoma cells in BALB/c nude PDX xenograft mouse assessed as tumor volume at 30 mg/kg; assay type: functional, organism-based; outline: as §2
[12] = molecular target: Protein arginine N-methyltransferase 5 (Homo sapiens) (UniProt O14744); experiment: Inhibition of PRMT5 in human HSC-6 cells over expressing Twist1 assessed as decrease in E-cadherin protein level at 10 uM incubated for 4 days by immunoblot analysis; assay type: cell-based; settings: time 4.0 day
Outline: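 HSC6 cells stably overexpressing Flag-Twist1, with or without 10 μM for 4 days. Twist1, N-cadherin and E-cadherin proteins detected by immunoblot.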

HSC-6 [13] = experiment: Antitumor activity against human HSC-6 cells xenografted in BALB/c nude mouse assessed as as reduction in lymphnode metastasis at 30 mg/kg by H and E analysis; assay type: functional, organism-based
[14] = molecular target: Protein arginine N-methyltransferase 5 (Homo sapiens) (UniProt O14744); experiment: Inhibition of PRMT5 in human SCC-25 cells assessed as reduction in set1 occupancy in Twist1 promoter region at 10 uM incubated for 4 days by Chip-qPCR analysis; assay type: cell-based; settings: time 4.0 day
Outline: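 SCC25 cells exposed to inhibitor at 10 μM for 4 days. ChIP used a commercial kit with anti-WDR5 or anti-Set1 (1:50), and binding at the Twist1 promoter was quantified by qPCR. Mean ± SD of three independent experiments, Student's t test.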

HSC-6 [15] = experiment: Antitumor activity against human HSC-6 cells xenografted in BALB/c nude mouse assessed as reduction in tumor volume at 15 to 30 mg/kg; settings: dose 15-30 mg/kg
Rattus norvegicus = experiment: Antitumor activity against 4-Nitroquinoline-1-Oxide induced cancer Sprague-Dawley rat carcinogenic model assessed as cancer area of tongue tissue at 30 mg/kg, iv administered on week 12 and measured on week 22 (reference value: 80%); assay type: functional; settings: time 10 weeks
[16] = molecular target: Protein arginine N-methyltransferase 5 (Homo sapiens) (UniProt O14744); experiment: Inhibition of PRMT5 in human SCC-25 cells over expressing Twist1 assessed as increase in N-cadherin protein level at 10 uM incubated for 4 days by immunoblot analysis; assay type: cell-based; settings: time 4.0 day; outline: as §3
HSC-6 [17] = experiment: Antiproliferative activity against human HSC-6 cells assessed as reduction in colony formation at 0.5 to 5 uM after 10 to 14 days […]; assay type: functional, cell-based; settings: dose 0.5-5 µM, time 10-14 day
Outline: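 Colony formation: cells dispersed to single cells and seeded at 500 cells/well in 6-well plates. Grown 10–14 days until macroscopic clones appeared, then formaldehyde-fixed and crystal violet-stained. Clone formation rate from clones counted by eye.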

SCC-25 [18] = experiment: Antimigratory activity against human SCC-25 cells assessed as reduction in cell invasion after 48 hrs incubated for 48 hrs by transwell assay; assay type: functional, cell-based
HSC-6 [19] = experiment: Antiproliferative activity against human HSC-6 cells assessed as reduction in cell vaibility at 1 to 10 uM by CCK-8 assay; assay type: functional, cell-based; settings: dose 1-10 µM
Outline: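 Proliferation of HSC6 and SCC25 cells read by CCK-8 conversion. Mean ± SD of three independent experiments, Student's t test.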

[20] = molecular target: Protein arginine N-methyltransferase 5 (Homo sapiens) (UniProt O14744); experiment: Inhibition of PRMT5 in human HSC-6 cells assessed as reduction in H4R3me2 protein expression at 10 uM incubated for 4 days by western blot analysis; assay type: cell-based; settings: time 4.0 day
[21] = molecular target: Protein arginine N-methyltransferase 5 (Homo sapiens) (UniProt O14744); experiment: Inhibition of PRMT5 in human SCC-25 cells assessed as reduction in H3R8me2 protein expression at 10 uM incubated for 4 days by western blot analysis; assay type: cell-based; settings: time 4.0 day
[22] = Toxicity in BALB/c nude mouse xenografted with human HSC6 cells assessed as effect on liver morphology at 15 to 30 mg/kg; assay type: organism-based; settings: in vivo, dose 15-30 mg/kg
Outline: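 Subcutaneous xenograft in 4-week-old BALB/c nude mice given 6 × 10^7 HSC6 cells into the back. Groups were control, 15 mg/kg and 30 mg/kg. Body weight was monitored and major organs were examined for toxicity.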

SCC-25 [23] = experiment: Antimigratory activity against human SCC-25 cells assessed as reduction in cell migration after 48 hrs incubated for 48 hrs by transwell assay; assay type: functional, cell-based

Chain of Protein arginine N-methyltransferase 5 (Homo sapiens) (O14744 whole entry): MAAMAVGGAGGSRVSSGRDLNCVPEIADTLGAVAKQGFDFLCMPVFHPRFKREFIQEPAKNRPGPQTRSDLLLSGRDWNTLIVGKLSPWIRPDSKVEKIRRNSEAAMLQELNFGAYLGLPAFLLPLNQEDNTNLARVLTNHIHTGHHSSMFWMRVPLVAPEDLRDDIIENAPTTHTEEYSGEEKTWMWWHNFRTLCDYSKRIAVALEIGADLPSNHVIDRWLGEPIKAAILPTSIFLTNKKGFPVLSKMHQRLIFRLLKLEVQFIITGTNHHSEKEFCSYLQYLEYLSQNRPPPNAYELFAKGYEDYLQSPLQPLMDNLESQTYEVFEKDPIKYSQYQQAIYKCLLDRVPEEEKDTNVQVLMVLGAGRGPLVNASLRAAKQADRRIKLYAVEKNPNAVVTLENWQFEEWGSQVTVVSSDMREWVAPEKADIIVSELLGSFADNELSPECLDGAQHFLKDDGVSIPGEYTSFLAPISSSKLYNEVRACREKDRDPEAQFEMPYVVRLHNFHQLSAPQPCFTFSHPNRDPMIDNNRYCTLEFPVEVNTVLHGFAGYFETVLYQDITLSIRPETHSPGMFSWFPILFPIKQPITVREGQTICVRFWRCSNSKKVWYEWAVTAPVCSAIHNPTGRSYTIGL

- inhibition [2]: Active
- inhibition [3]: Active
- inhibition [5]: inactive
- inhibition [7]: Active
- inhibition [10]: Active
- inhibition [12]: inactive
- inhibition [14]: Active
- inhibition [16]: inactive
- inhibition [20]: Active
- inhibition [21]: Active
Structure (SMILES): O=C(NC[C@H](O)CN1CCc2ccccc2C1)c1cc(NC2COC2)ncn1
- Activity (HSC-6 [1]): Active
- Activity [4]: Active
- Activity [6]: Non-Toxic
- Activity (HSC-6 [8]): Active
- Activity (HSC-6 [9]): Active
- Activity [11]: Active
- Activity (HSC-6 [13]): Active
- Activity (HSC-6 [15]): Active
- Activity (Rattus norvegicus): 46.2%
- Activity (HSC-6 [17]): Active
- Activity (SCC-25 [18]): Active
- Activity (HSC-6 [19]): Active
- Activity [22]: Non-Toxic
- Activity (SCC-25 [23]): Active
